Experimental data taken from ChEMBL document CHEMBL1687881, “Synthesis and evaluation of aroylthiourea derivatives of 4-β-amino-4'-O-demethyl-4-desoxypodophyllotoxin as novel topoisomerase II inhibitors” (Eur J Med Chem, 2011).
pIC50: −log10 of the molar value. Activity calls are given as the source filed them. The calls are words filed in the database; no cut-off is given here.

What was measured:
HCT-116 [1] = assay: Cytotoxicity against human HCT116 cells assessed as cell growth inhibition after 3 days by MTT assay; format: functional, cell-based; conditions: HCT-116, 72 h
How it was run: (§1)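 Cells grown in RPMI-1640 with 10% FBS, penicillin 100 U/mL and streptomycin, 37 °C, 5% CO2. Exponential-phase cells seeded at 5 × 10⁴–1 × 10⁵ cells/mL, grown overnight, then treated with DMSO-predissolved compounds for 3 days. Medium replaced by MTT for 4 h at 37 °C; formazan dissolved in SDS/DMF/water/acetic acid buffer (pH 4.7); absorbance read at 570 nm. At least three independent experiments.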

HepG2 = assay: Cytotoxicity against human HepG2 cells assessed as cell growth inhibition after 3 days by MTT assay; format: functional, cell-based; conditions: HepG2, 72 h; how it was run: as §1
A549 = assay: Cytotoxicity against human A549 cells assessed as cell growth inhibition after 3 days by MTT assay; format: functional, cell-based; conditions: A549, 72 h; how it was run: as §1
[2] = target: DNA topoisomerase 2-alpha (Homo sapiens) (UniProt P11388); assay: Inhibition human topoisomerase 2 kDNA decatenation activity at 200 uM
Sequence of DNA topoisomerase 2-alpha (Homo sapiens) (P11388 whole entry): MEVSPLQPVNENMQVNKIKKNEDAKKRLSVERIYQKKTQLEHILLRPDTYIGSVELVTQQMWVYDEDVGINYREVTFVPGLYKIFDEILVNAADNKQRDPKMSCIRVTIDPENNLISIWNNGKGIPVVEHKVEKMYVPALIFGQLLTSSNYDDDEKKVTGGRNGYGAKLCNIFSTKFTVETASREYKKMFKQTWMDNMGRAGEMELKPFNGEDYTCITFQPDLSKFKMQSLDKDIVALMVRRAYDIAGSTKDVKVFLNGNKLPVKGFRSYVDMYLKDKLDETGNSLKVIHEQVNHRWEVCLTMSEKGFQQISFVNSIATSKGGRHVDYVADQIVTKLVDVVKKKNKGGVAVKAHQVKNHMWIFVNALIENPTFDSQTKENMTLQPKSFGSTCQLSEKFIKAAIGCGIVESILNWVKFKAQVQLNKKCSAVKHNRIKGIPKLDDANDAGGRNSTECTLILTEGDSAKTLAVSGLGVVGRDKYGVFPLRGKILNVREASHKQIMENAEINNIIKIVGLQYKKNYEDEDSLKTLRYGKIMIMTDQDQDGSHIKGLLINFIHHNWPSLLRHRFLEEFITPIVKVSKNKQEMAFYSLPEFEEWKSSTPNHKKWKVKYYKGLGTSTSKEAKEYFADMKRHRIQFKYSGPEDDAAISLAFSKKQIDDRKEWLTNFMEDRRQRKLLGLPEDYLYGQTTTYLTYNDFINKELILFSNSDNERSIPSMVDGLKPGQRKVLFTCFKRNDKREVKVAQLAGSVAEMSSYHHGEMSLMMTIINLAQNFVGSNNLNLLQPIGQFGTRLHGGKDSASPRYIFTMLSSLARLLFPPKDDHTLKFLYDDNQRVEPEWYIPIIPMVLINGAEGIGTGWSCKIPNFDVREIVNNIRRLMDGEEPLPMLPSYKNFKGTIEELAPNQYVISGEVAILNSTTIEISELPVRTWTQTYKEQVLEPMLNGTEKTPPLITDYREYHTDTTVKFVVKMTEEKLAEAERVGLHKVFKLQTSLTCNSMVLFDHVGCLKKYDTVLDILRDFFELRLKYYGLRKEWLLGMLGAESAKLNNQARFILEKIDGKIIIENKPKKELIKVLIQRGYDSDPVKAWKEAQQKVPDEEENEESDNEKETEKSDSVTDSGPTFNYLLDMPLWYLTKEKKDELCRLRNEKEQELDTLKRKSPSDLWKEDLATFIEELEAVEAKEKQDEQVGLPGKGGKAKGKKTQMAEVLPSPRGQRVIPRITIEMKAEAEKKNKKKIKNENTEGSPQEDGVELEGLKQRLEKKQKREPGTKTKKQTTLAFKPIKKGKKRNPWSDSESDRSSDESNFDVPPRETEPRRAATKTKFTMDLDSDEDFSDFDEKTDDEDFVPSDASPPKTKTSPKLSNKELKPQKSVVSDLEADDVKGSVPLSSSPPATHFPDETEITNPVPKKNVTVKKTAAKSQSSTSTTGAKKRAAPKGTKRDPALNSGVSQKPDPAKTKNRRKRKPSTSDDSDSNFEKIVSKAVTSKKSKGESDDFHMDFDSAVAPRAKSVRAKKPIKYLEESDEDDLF

HCT-116 [3] = assay: Cell cycle arrest in human HCT116 cells assessed as accumulation at sub G1 phase at 2.5 uM after 24 hrs using propidium iodide by fluorescence flow cytometry; format: functional
How it was run: (§2)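 HCT-116 cells incubated 24 h with test agent at […], stained with propidium iodide; DNA content analysed by fluorescence flow cytometry to give percentage of cells per cell-cycle phase. Values are means of at least three independent experiments.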

HCT-116 [4] = assay: Cell cycle arrest in human HCT116 cells assessed as accumulation at G2/M phase at 10 uM after 24 hrs using propidium iodide by fluorescence flow cytometry; format: functional; how it was run: as §2
HCT-116 [5] = assay: Cell cycle arrest in human HCT116 cells assessed as accumulation at sub G1 phase at 10 uM after 24 hrs using propidium iodide by fluorescence flow cytometry; format: functional; how it was run: as §2
HCT-116 [6] = assay: Cell cycle arrest in human HCT116 cells assessed as accumulation at G2/M phase at 5 uM after 24 hrs using propidium iodide by fluorescence flow cytometry; format: functional; how it was run: as §2
HCT-116 [7] = assay: Cell cycle arrest in human HCT116 cells assessed as accumulation at S phase at 10 uM after 24 hrs using propidium iodide by fluorescence flow cytometry; format: functional; how it was run: as §2
HCT-116 [8] = assay: Cell cycle arrest in human HCT116 cells assessed as accumulation at G1 phase at 2.5 uM after 24 hrs using propidium iodide by fluorescence flow cytometry; format: functional; how it was run: as §2
HCT-116 [9] = assay: Cell cycle arrest in human HCT116 cells assessed as accumulation at G1 phase at 10 uM after 24 hrs using propidium iodide by fluorescence flow cytometry; format: functional; how it was run: as §2
HCT-116 [10] = assay: Cell cycle arrest in human HCT116 cells assessed as accumulation at sub G1 phase at 1.25 uM after 24 hrs using propidium iodide by fluorescence flow cytometry; format: functional; how it was run: as §2
HCT-116 [11] = assay: Cell cycle arrest in human HCT116 cells assessed as accumulation at S phase at 2.5 uM after 24 hrs using propidium iodide by fluorescence flow cytometry; format: functional; how it was run: as §2
HCT-116 [12] = assay: Cell cycle arrest in human HCT116 cells assessed as accumulation at G2/M phase at 2.5 uM after 24 hrs using propidium iodide by fluorescence flow cytometry; format: functional; how it was run: as §2
HCT-116 [13] = assay: Cell cycle arrest in human HCT116 cells assessed as accumulation at G2/M phase at 1.25 uM after 24 hrs using propidium iodide by fluorescence flow cytometry; format: functional; how it was run: as §2
HCT-116 [14] = assay: Cell cycle arrest in human HCT116 cells assessed as accumulation at sub G1 phase at 5 uM after 24 hrs using propidium iodide by fluorescence flow cytometry; format: functional; how it was run: as §2
HCT-116 [15] = assay: Cell cycle arrest in human HCT116 cells assessed as accumulation at G1 phase at 5 uM after 24 hrs using propidium iodide by fluorescence flow cytometry; format: functional; how it was run: as §2
HCT-116 [16] = assay: Cell cycle arrest in human HCT116 cells assessed as accumulation at G1 phase at 1.25 uM after 24 hrs using propidium iodide by fluorescence flow cytometry; format: functional; how it was run: as §2
HCT-116 [17] = assay: Cell cycle arrest in human HCT116 cells assessed as accumulation at S phase at 5 uM after 24 hrs using propidium iodide by fluorescence flow cytometry; format: functional; how it was run: as §2
HCT-116 [18] = assay: Cell cycle arrest in human HCT116 cells assessed as accumulation at S phase at 1.25 uM after 24 hrs using propidium iodide by fluorescence flow cytometry; format: functional; how it was run: as §2

SMILES	pIC50 (HCT-116 [1])	pIC50 (HepG2)	pIC50 (A549)	other results
COc1cc([C@@H]2c3cc4c(cc3[C@@H](NC(=S)NC(=O)c3ccc(Cl)cc3)[C@H]3COC(=O)[C@H]23)OCO4)cc(OC)c1O	5.14	5.12	4.94	
COc1cc([C@@H]2c3cc4c(cc3[C@@H](NC(=S)NC(=O)c3ccccc3I)[C@H]3COC(=O)[C@H]23)OCO4)cc(OC)c1O	5.17	5.17	4.82	inhibition [2]: Active
COc1cc([C@@H]2c3cc4c(cc3[C@@H](NC(=S)NC(=O)c3ccccc3Br)[C@H]3COC(=O)[C@H]23)OCO4)cc(OC)c1O	5.21	5.29	4.94	
COc1cc([C@@H]2c3cc4c(cc3[C@@H](NC(=S)NC(=O)c3ccccc3)[C@H]3COC(=O)[C@H]23)OCO4)cc(OC)c1O	5.20	5.21	5.01	Activity (HCT-116 [3]): 0%; Activity (HCT-116 [4]): 96.45%; Activity (HCT-116 [5]): 0%; Activity (HCT-116 [6]): 95.77%; Activity (HCT-116 [7]): 0%; Activity (HCT-116 [8]): 1.8%; Activity (HCT-116 [9]): 3.55%; Activity (HCT-116 [10]): 0%; Activity (HCT-116 [11]): 5.09%; Activity (HCT-116 [12]): 93.11%; Activity (HCT-116 [13]): 42.66%; Activity (HCT-116 [14]): 0%; Activity (HCT-116 [15]): 4.23%; inhibition [2]: Active; Activity (HCT-116 [16]): 48.6%; Activity (HCT-116 [17]): 0%; Activity (HCT-116 [18]): 8.74%
COc1cc([C@@H]2c3cc4c(cc3[C@@H](NC(=S)NC(=O)c3ccc(F)cc3)[C@H]3COC(=O)[C@H]23)OCO4)cc(OC)c1O	5.17	5.08	4.97	
COc1cc([C@@H]2c3cc4c(cc3[C@@H](NC(=S)NC(=O)c3cccc(C)c3)[C@H]3COC(=O)[C@H]23)OCO4)cc(OC)c1O	5.26	5.34	4.88	
COc1cc([C@@H]2c3cc4c(cc3[C@@H](O[C@@H]3O[C@@H]5CO[C@@H](C)O[C@H]5[C@H](O)[C@H]3O)[C@H]3COC(=O)[C@H]23)OCO4)cc(OC)c1O [ETOPOSIDE]	4.87	5.31	4.67	
COc1cc([C@@H]2c3cc4c(cc3[C@@H](NC(=S)NC(=O)c3cccc5ccccc35)[C@H]3COC(=O)[C@H]23)OCO4)cc(OC)c1O	5.66	4.73	5.22	inhibition [2]: Active
COc1cc([C@@H]2c3cc4c(cc3[C@@H](NC(=S)NC(=O)c3cccc(Cl)c3)[C@H]3COC(=O)[C@H]23)OCO4)cc(OC)c1O	5.17	5.12	4.75	
COc1cc([C@@H]2c3cc4c(cc3[C@@H](N)[C@H]3COC(=O)[C@H]23)OCO4)cc(OC)c1O	5.68	5.82	5.28	
COc1cc([C@@H]2c3cc4c(cc3[C@@H](NC(=S)NC(=O)c3ccccc3C)[C@H]3COC(=O)[C@H]23)OCO4)cc(OC)c1O	5.33	5.28	4.91	
COc1cc([C@@H]2c3cc4c(cc3[C@@H](NC(=S)NC(=O)c3ccccc3Cl)[C@H]3COC(=O)[C@H]23)OCO4)cc(OC)c1O	5.11	5.11	4.99	
COc1cc([C@@H]2c3cc4c(cc3[C@@H](NC(=S)NC(=O)c3ccc(C)cc3)[C@H]3COC(=O)[C@H]23)OCO4)cc(OC)c1O	5.17	5.52	4.95	
